Measured values taken from ChEMBL document CHEMBL1129074, “Inhibitors of human immunodeficiency virus type 1 derived from gp41 transmembrane protein: structure--activity studies” (J Med Chem, 1996).
Square brackets hold non-standard residues; d marks the D form. Peptide text beside a SMILES is read from it. Ahx = NCCCCCC(=O)O

Key:
[1] = system: MT4; test: (§1) Inhibitory potency of gp41 fragment against HIV-1 induced cytopathic effect in MT-4 cell assay at 20 uM; assay type: functional; settings: Homo sapiens
Summary of the method: (§2)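 MT4 cells (exponential growth) at 5×10^5 cells/mL infected with HIV-1 IIIB (100× TCID50) for 1 h at 37 °C, diluted 6-fold, added to serially diluted peptide in RPMI 1640/FCS medium; mock-infected controls. After 5 days at 37 °C, 5% CO2, cells lysed with Nonidet-40 and DNA content read by propidium iodide. Inhibition = restoration of infected-cell growth relative to uninfected controls; cytotoxicity measured in parallel.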

[2] = system: MT4; test: Inhibitory potency of gp41 fragment against HIV-1 induced cytopathic effect in MT-4 cell assay at 200 uM; assay type: functional; settings: Homo sapiens
[3] = system: MT4; test: Inhibitory potency of gp41 fragment against HIV-1 induced cytopathic effect in MT-4 cell assay at 100 uM; assay type: functional; settings: Homo sapiens
[4] = system: MT4; test: Inhibitory potency of gp41 fragment against HIV-1 induced cytopathic effect in MT-4 cell assay at 5 uM; assay type: functional; settings: Homo sapiens
[5] = system: MT4; test: Inhibitory potency of gp41 fragment against HIV-1 induced cytopathic effect in MT-4 cell assay at 6.4 uM; assay type: functional; settings: Homo sapiens
[6] = system: MT4; test: as §1; assay type: functional, Homo sapiens; settings: Homo sapiens, MT4; summary of the method: as §2
[7] = system: MT4; test: Inhibitory potency of gp41 fragment against HIV-1 induced cytopathic effect in MT-4 cell assay at 8 uM; assay type: functional; settings: Homo sapiens
[8] = system: MT4; test: Inhibitory potency of gp41 fragment against HIV-1 induced cytopathic effect in MT-4 cell assay at 40 uM; assay type: functional; settings: Homo sapiens

Compound: CC[C@H](C)[C@H](NC(=O)CNC(=O)[C@H](Cc1c[nH]c2ccccc12)NC(=O)[C@@H](NC(=O)[C@@H](NC(=O)[C@H](CC(C)C)NC(=O)[C@H](CCC(N)=O)NC(=O)[C@H](CC(C)C)NC(=O)[C@H](CC(C)C)NC(=O)CNC(=O)CNC(=O)[C@H](CS)NC(C)=O)[C@@H](C)O)C(C)C)C(=O)N[C@@H](CCCCN)C(=O)N[C@@H](CCC(N)=O)C(=O)N[C@@H](CC(C)C)C(=O)N[C@@H](CCC(N)=O)C(=O)N[C@@H](C)C(=O)N[C@@H](CCCN=C(N)N)C(=O)N[C@H](C(=O)N[C@@H](CC(C)C)C(=O)O)[C@@H](C)CC (Ac-CGGLLQLTVWGIKQLQARIL-OH)
- inhibition at 20 µM [1]: 30%

Compound: CC[C@H](C)[C@H](NC(=O)CNC(=O)[C@H](Cc1c[nH]c2ccccc12)NC(=O)[C@@H](NC(=O)[C@@H](NC(=O)[C@H](CC(C)C)NC(=O)[C@H](CCC(N)=O)NC(=O)[C@H](CC(C)C)NC(=O)[C@H](CC(C)C)NC(=O)[C@H](Cc1c[nH]cn1)NC(=O)[C@H](CCC(N)=O)NC(=O)[C@H](CCC(N)=O)NC(=O)[C@H](C)NC(=O)[C@H](CCC(=O)O)NC(=O)[C@@H](NC(=O)[C@H](C)NC(=O)[C@H](CCCN=C(N)N)NC(=O)[C@H](CC(C)C)NC(=O)[C@H](CC(C)C)NC(=O)[C@H](CC(N)=O)NC(=O)[C@H](CC(N)=O)NC(C)=O)[C@@H](C)CC)[C@@H](C)O)C(C)C)C(=O)N[C@@H](C)C(=O)N[C@@H](C)C(=O)N[C@@H](CC(C)C)C(=O)N[C@@H](CCC(N)=O)C(=O)N[C@@H](C)C(=O)N[C@@H](CCCN=C(N)N)C(=O)N[C@H](C(=O)N[C@@H](C)C(=O)N[C@@H](C)C(=O)N[C@H](C(=O)N[C@@H](CCC(=O)O)C(=O)N[C@@H](C)C(=O)N[C@@H](Cc1ccc(O)cc1)C(=O)N[C@@H](CC(C)C)C(=O)N[C@@H](C)C(=O)N[C@@H](C)C(=O)N[C@@H](CCC(N)=O)C(=O)O)C(C)C)[C@@H](C)CC (Ac-NNLLRAIEAQQHLLQLTVWGIAALQARIAAVEAYLAAQ-OH)
- inhibition at 20 µM [1]: 22%

Compound: CC[C@H](C)[C@H](NC(=O)CCCCCNC(=O)CCCCCNC(=O)CCCCCNC(=O)[C@H](CC(C)C)NC(=O)[C@H](CCC(N)=O)NC(=O)[C@H](CC(C)C)NC(=O)[C@H](CC(C)C)NC(=O)[C@H](Cc1c[nH]cn1)NC(=O)[C@H](CCC(N)=O)NC(C)=O)C(=O)N[C@@H](CCCCN)C(=O)N[C@@H](CCC(N)=O)C(=O)N[C@@H](CC(C)C)C(=O)N[C@@H](CCC(N)=O)C(=O)N[C@@H](C)C(=O)N[C@@H](CCCN=C(N)N)C(=O)N[C@H](C(=O)N[C@@H](CC(C)C)C(=O)N[C@@H](C)C(=O)N[C@H](C(=O)N[C@@H](CCC(=O)O)C(=O)O)C(C)C)[C@@H](C)CC (Ac-QHLLQL[Ahx][Ahx][Ahx]IKQLQARILAVE-OH)
- inhibition at 200 µM [2]: 0%

Compound: CC[C@H](C)[C@H](NC(=O)[C@H](CCCN=C(N)N)NC(=O)[C@H](C)NC(=O)[C@H](CCC(N)=O)NC(=O)[C@H](CC(C)C)NC(=O)[C@H](CCC(N)=O)NC(=O)[C@H](CCCCN)NC(=O)[C@@H](NC(=O)CNC(=O)[C@H](Cc1c[nH]c2ccccc12)NC(=O)[C@@H](NC(=O)[C@@H](NC(=O)[C@H](CC(C)C)NC(=O)[C@H](CCC(N)=O)NC(C)=O)[C@@H](C)O)C(C)C)[C@@H](C)CC)C(=O)O (Ac-QLTVWGIKQLQARI-OH)
- inhibition at 100 µM [3]: 0%

Compound: CC[C@H](C)[C@H](N)C(=O)N[C@@H](CCCCN)C(=O)N[C@@H](CCC(N)=O)C(=O)N[C@@H](CC(C)C)C(=O)N[C@@H](CCC(N)=O)C(=O)N[C@@H](C)C(=O)N[C@@H](CCCN=C(N)N)C(=O)N[C@H](C(=O)N[C@@H](CC(C)C)C(=O)N[C@@H](C)C(=O)N[C@H](C(=O)N[C@@H](CCC(=O)O)C(=O)N[C@@H](CCCN=C(N)N)C(=O)N[C@@H](Cc1ccc(O)cc1)C(=O)N[C@@H](CC(C)C)C(=O)N[C@@H](CCCCN)C(=O)N[C@@H](CC(=O)O)C(=O)N[C@@H](CCC(N)=O)C(=O)O)C(C)C)[C@@H](C)CC (H-IKQLQARILAVERYLKDQ-OH)
- inhibition at 200 µM [2]: 0%

Compound: CC[C@H](C)[C@H](NC(=O)[C@H](CCCN=C(N)N)NC(=O)[C@H](C)NC(=O)[C@H](CCC(N)=O)NC(=O)[C@H](CC(C)C)NC(=O)[C@H](CCC(N)=O)NC(=O)[C@H](CCCCN)NC(=O)[C@@H](NC(=O)CNC(=O)[C@H](Cc1c[nH]c2ccccc12)NC(=O)[C@@H](NC(=O)[C@@H](NC(=O)[C@H](CC(C)C)NC(=O)[C@H](CCC(N)=O)NC(=O)[C@@H](N)CC(C)C)[C@@H](C)O)C(C)C)[C@@H](C)CC)C(=O)O (H-LQLTVWGIKQLQARI-OH)
- inhibition at 100 µM [3]: 21%

Compound: CC[C@H](C)[C@H](NC(=O)CNC(=O)[C@H](Cc1c[nH]c2ccccc12)NC(=O)[C@@H](NC(=O)[C@@H](NC(=O)[C@H](CC(C)C)NC(=O)[C@H](CCC(N)=O)NC(=O)[C@H](CC(C)C)NC(=O)[C@H](CC(C)C)NC(=O)[C@H](Cc1c[nH]cn1)NC(=O)[C@H](CCC(N)=O)NC(=O)[C@H](CCC(N)=O)NC(=O)[C@H](C)NC(=O)[C@H](CCC(=O)O)NC(=O)[C@@H](NC(=O)[C@H](C)NC(=O)[C@H](CCCN=C(N)N)NC(=O)[C@H](CC(C)C)NC(=O)[C@H](CC(C)C)NC(=O)[C@H](CC(N)=O)NC(=O)[C@@H](N)CC(N)=O)[C@@H](C)CC)[C@@H](C)O)C(C)C)C(=O)N[C@@H](CCCCN)C(=O)N[C@@H](CCC(N)=O)C(=O)N[C@@H](CC(C)C)C(=O)N[C@@H](CCC(N)=O)C(=O)N[C@@H](C)C(=O)N[C@@H](CCCN=C(N)N)C(=O)N[C@H](C(=O)N[C@@H](CC(C)C)C(=O)N[C@@H](C)C(=O)N[C@H](C(=O)N[C@@H](CCC(=O)O)C(=O)O)C(C)C)[C@@H](C)CC (H-NNLLRAIEAQQHLLQLTVWGIKQLQARILAVE-OH)
- inhibition at 5 µM [4]: 37%

Compound: CC[C@H](C)[C@H](NC(=O)[C@H](CCCN=C(N)N)NC(=O)[C@H](C)NC(=O)[C@H](CCC(N)=O)NC(=O)[C@H](CC(C)C)NC(=O)[C@H](CCC(N)=O)NC(=O)[C@H](CCCCN)NC(=O)[C@@H](NC(=O)CNC(=O)[C@H](Cc1c[nH]c2ccccc12)NC(=O)[C@@H](NC(=O)[C@@H](NC(=O)[C@H](CC(C)C)NC(=O)[C@@H](N)CCC(N)=O)[C@@H](C)O)C(C)C)[C@@H](C)CC)C(=O)O (H-QLTVWGIKQLQARI-OH)
- inhibition at 100 µM [3]: 0%

Compound: CCCCCCCCCCCCC(N)C(=O)N[C@@H](CC(C)C)C(=O)N[C@@H](CCC(N)=O)C(=O)N[C@@H](CC(C)C)C(=O)N[C@H](C(=O)N[C@H](C(=O)N[C@@H](Cc1c[nH]c2ccccc12)C(=O)NCC(=O)N[C@H](C(=O)N[C@@H](CCCCN)C(=O)N[C@@H](CCC(N)=O)C(=O)N[C@@H](CC(C)C)C(=O)N[C@@H](CCC(N)=O)C(=O)N[C@@H](C)C(=O)N[C@@H](CCCN=C(N)N)C(=O)N[C@H](C(=O)O)[C@@H](C)CC)[C@@H](C)CC)C(C)C)[C@@H](C)O (some centres undefined) (HELM PEPTIDE1{[CCCCCCCCCCCCC(N)C(=O)[*:2]].L.Q.L.T.V.W.G.I.K.Q.L.Q.A.R.I}$$$$V2.0)
- inhibition at 6.4 µM [5]: 37%

Compound: CCCCCCCCCCCCC(N)C(=O)N[C@@H](CCC(N)=O)C(=O)N[C@@H](Cc1c[nH]cn1)C(=O)N[C@@H](CC(C)C)C(=O)N[C@@H](CC(C)C)C(=O)N[C@@H](CCC(N)=O)C(=O)N[C@@H](CC(C)C)C(=O)N[C@H](C(=O)N[C@H](C(=O)N[C@@H](Cc1c[nH]c2ccccc12)C(=O)NCC(=O)N[C@H](C(=O)N[C@@H](CCCCN)C(=O)N[C@@H](CCC(N)=O)C(=O)N[C@@H](CC(C)C)C(=O)N[C@@H](CCC(N)=O)C(=O)N[C@@H](C)C(=O)N[C@@H](CCCN=C(N)N)C(=O)N[C@H](C(=O)N[C@@H](CC(C)C)C(=O)N[C@@H](C)C(=O)N[C@H](C(=O)N[C@@H](CCC(=O)O)C(=O)N[C@@H](CCCN=C(N)N)C(=O)N[C@@H](Cc1ccc(O)cc1)C(=O)N[C@@H](CC(C)C)C(=O)N[C@@H](CCCCN)C(=O)N[C@@H](CC(=O)O)C(=O)N[C@@H](CCC(N)=O)C(=O)O)C(C)C)[C@@H](C)CC)[C@@H](C)CC)C(C)C)[C@@H](C)O (some centres undefined) (HELM PEPTIDE1{[CCCCCCCCCCCCC(N)C(=O)[*:2]].Q.H.L.L.Q.L.T.V.W.G.I.K.Q.L.Q.A.R.I.L.A.V.E.R.Y.L.K.D.Q}$$$$V2.0)
- inhibition at 20 µM [6]: 0%
- inhibition at 5 µM [4]: 10%
- inhibition at 8 µM [7]: 15%

Compound: CC[C@H](C)[C@H](NC(=O)[C@H](CCCN=C(N)N)NC(=O)[C@H](C)NC(=O)[C@H](CCC(N)=O)NC(=O)[C@H](CC(C)C)NC(=O)[C@H](CCC(N)=O)NC(=O)[C@H](CCCCN)NC(=O)[C@@H](NC(=O)CNC(=O)[C@H](Cc1c[nH]c2ccccc12)NC(=O)[C@@H](NC(=O)[C@@H](NC(=O)[C@H](CC(C)C)NC(=O)[C@H](CCC(N)=O)NC(=O)[C@H](CC(C)C)NC(=O)CCCCCN)[C@@H](C)O)C(C)C)[C@@H](C)CC)C(=O)O (HELM PEPTIDE1{[NCCCCCC(=O)[*:2]].L.Q.L.T.V.W.G.I.K.Q.L.Q.A.R.I}$$$$V2.0)
- inhibition at 40 µM [8]: 33%

Compound: CC[C@H](C)[C@H](NC(=O)[C@H](CCCN=C(N)N)NC(=O)[C@H](C)NC(=O)[C@H](CCC(N)=O)NC(=O)[C@H](CC(C)C)NC(=O)[C@H](CCC(N)=O)NC(=O)[C@H](CCCCN)NC(=O)[C@@H](NC(=O)CNC(=O)[C@H](Cc1c[nH]c2ccccc12)NC(=O)[C@@H](NC(=O)[C@@H](NC(=O)[C@H](CC(C)C)NC(=O)[C@H](CCC(N)=O)NC(=O)CCCCCN)[C@@H](C)O)C(C)C)[C@@H](C)CC)C(=O)O (HELM PEPTIDE1{[NCCCCCC(=O)[*:2]].Q.L.T.V.W.G.I.K.Q.L.Q.A.R.I}$$$$V2.0)
- inhibition at 40 µM [8]: 11%
